Results taken from paper PMC3086141 (Circulation. Cardiovascular interventions, 2011).

Tests used:
[1] = Quantification of bivalirudin concentration in plasma of PCI patients; format: in vivo; settings: both, human, iv, Residual plasma drug levels two hours after discontinuation of infusion, 2 h POST, LC/MS/MS
Procedure, shortened: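 Test compound given to 22 PCI patients as an IV bolus followed by continuous infusion. Plasma sampled at baseline, about 5 min post-bolus, 30 min into infusion (or at PCI end if earlier), and 5 min, 15 min and 2 h after infusion stopped. Levels measured by LC/MS/MS with a […] detection threshold. Data given as mean ± SD.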

[2] = PCI patients; bolus of 1.0 mg/kg followed by infusion of 2.5 mg/kg/h; cited from earlier work

## CC[C@H](C)[C@H](NC(=O)[C@H](CCC(=O)O)NC(=O)[C@H](CCC(=O)O)NC(=O)[C@H](Cc1ccccc1)NC(=O)[C@H](CC(=O)O)NC(=O)CNC(=O)[C@H](CC(N)=O)NC(=O)CNC(=O)CNC(=O)CNC(=O)CNC(=O)[C@@H]1CCCN1C(=O)[C@H](CCCNC(=N)N)NC(=O)[C@@H]1CCCN1C(=O)[C@H](N)Cc1ccccc1)C(=O)N1CCC[C@H]1C(=O)N[C@@H](CCC(=O)O)C(=O)N[C@@H](CCC(=O)O)C(=O)N[C@@H](Cc1ccc(O)cc1)C(=O)N[C@@H](CC(C)C)C(=O)O [bivalirudin]
[1]
  level at time molar: 200 nM
[2]
  Mean steady-state bivalirudin plasma levels, original dosage: 5.6 µM
  Terminal half-life, original dosage: 25 min
